Test results from ChEMBL document CHEMBL2407061, “Medicinal chemistry of dihydropyran-based medium ring macrolides related to aspergillides: selective inhibition of PI3Kα” (J Med Chem, 2013).
Values belong to the molecule of their own block, whether it stands above or below them. Calls of active or inactive are those of the source. The calls are words filed in the database; no cut-off is given here.

Tests used:
HL-60 [1] = test: Antiproliferative activtiy against human HL60 cells assessed as growth inhibition after 48 hrs by MTT assay; format: functional, cell-based; settings: HL-60, 48 h
Outline: (§1)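 15000 cells per well in 200µl medium, exposed to a range of concentrations for 48 h (compounds in DMSO, diluted in complete medium). MTT (20µl of 2.5 mg/ml) added for 2 h at 37°C, formazan dissolved in DMSO, OD read at 570 nm. Viability = OD test/OD control ×100. IC50 taken from the concentration–survival curve after blank subtraction.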

PC-3 = test: Antiproliferative activtiy against human PC3 cells assessed as growth inhibition after 48 hrs by MTT assay; format: functional, cell-based; settings: PC-3, 48 h; outline: as §1
A-375 = test: Antiproliferative activtiy against human A375 cells assessed as growth inhibition after 48 hrs by MTT assay; format: functional, cell-based; settings: A-375, 48 h; outline: as §1
HL-60 [2] = test: Cell cycle arrest in human HL60 cells assessed as accumulation at G0/G1 phase at 20 uM after 6 hrs using by propidium iodide staining by FACS analysis (reference value: 6%); format: functional
HL-60 [3] = test: Induction of apoptosis in human HL60 cells assessed as early apoptotic cells at 20 uM after 6 hrs by Annexine V/propidium iodide staining-based FACS flow cytometry analysis (reference value: 4%); format: functional
HL-60 [4] = test: Induction of apoptosis in human HL60 cells assessed as blebbing and shrinkage of cells at 5 to 20 uM after 6 hrs by phase contrast microscopy
[5] = target: Phosphatidylinositol 4,5-bisphosphate 3-kinase catalytic subunit alpha isoform (Homo sapiens) (UniProt P42336); test: Inhibition of PI3K p110 alpha in human HL60 cells assessed as inhibition of GSK3 beta phosphorylation by Western blotting analysis; format: cell-based; settings: HL-60
Sequence of Phosphatidylinositol 4,5-bisphosphate 3-kinase catalytic subunit alpha isoform (Homo sapiens) (P42336 whole entry, canonical isoform): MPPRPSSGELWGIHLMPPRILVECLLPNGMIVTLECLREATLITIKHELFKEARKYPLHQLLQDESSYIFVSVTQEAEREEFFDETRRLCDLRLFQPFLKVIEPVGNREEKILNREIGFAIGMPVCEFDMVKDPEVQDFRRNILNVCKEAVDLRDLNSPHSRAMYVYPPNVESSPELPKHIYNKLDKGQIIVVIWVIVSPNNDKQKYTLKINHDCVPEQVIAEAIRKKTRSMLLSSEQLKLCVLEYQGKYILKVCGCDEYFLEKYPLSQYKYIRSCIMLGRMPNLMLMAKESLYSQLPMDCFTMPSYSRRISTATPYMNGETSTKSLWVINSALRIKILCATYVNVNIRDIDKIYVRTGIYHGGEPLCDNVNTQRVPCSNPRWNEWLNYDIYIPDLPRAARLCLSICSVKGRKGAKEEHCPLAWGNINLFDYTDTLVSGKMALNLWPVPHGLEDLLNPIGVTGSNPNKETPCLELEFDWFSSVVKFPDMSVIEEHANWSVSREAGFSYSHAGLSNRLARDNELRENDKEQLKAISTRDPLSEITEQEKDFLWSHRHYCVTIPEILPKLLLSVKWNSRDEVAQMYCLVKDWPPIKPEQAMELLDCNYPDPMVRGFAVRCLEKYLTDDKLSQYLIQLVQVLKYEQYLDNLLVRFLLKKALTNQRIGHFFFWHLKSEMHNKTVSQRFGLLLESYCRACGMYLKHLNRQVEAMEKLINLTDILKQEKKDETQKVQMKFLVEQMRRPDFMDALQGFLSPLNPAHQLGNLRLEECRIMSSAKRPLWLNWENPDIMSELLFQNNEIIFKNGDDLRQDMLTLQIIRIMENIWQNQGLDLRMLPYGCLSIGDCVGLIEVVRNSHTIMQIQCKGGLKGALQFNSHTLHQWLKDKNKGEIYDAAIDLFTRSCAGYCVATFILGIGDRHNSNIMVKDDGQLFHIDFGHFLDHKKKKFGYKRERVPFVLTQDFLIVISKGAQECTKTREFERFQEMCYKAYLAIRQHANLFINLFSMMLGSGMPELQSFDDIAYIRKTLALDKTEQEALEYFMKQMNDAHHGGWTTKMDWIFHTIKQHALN
Outline: (§2)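 Treated and untreated HL-60 cells spun at 400g at 4°C, washed in PBS and lysed in RIPA buffer for whole-cell lysate. 60 µg protein per lane run on SDS-PAGE and probed with primary antibodies. ECL chemiluminescence detection, with β-actin as the loading control.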

HL-60 [6] = test: Induction of apoptosis in human HL60 cells assessed as early apoptotic cells at 5 uM after 6 hrs by Annexine V/propidium iodide staining-based FACS flow cytometry analysis (reference value: 4%); format: functional
HL-60 [7] = test: Induction of apoptosis in human HL60 cells assessed as late apoptotic cells at 5 uM after 6 hrs by Annexine V/propidium iodide staining-based FACS flow cytometry analysis (reference value: 2%); format: functional
HL-60 [8] = test: Cell cycle arrest in human HL60 cells assessed as accumulation at G0/G1 phase at 5 uM after 6 hrs using by propidium iodide staining by FACS analysis (reference value: 6%); format: functional
[9] = Cytotoxicity against human FR2 cells after 48 hrs by MTT assay; format: cell-based; settings: FR2, 48 h; outline: as §1
HL-60 [10] = test: Induction of apoptosis in human HL60 cells assessed as early apoptotic cells at 10 uM after 6 hrs by Annexine V/propidium iodide staining-based FACS flow cytometry analysis (reference value: 4%); format: functional
HL-60 [11] = test: Inhibition of human ERK 1/2 expression in human HL60 cells by Western blotting analysis; format: functional, cell-based; outline: as §2
HL-60 [12] = test: Induction of apoptosis in human HL60 cells assessed as change in cell morphology after 6 hrs
[13] = target: Phosphatidylinositol 4,5-bisphosphate 3-kinase catalytic subunit alpha isoform (Homo sapiens) (UniProt P42336); test: Inhibition of PI3K p110 alpha in human HL60 cells assessed as inhibition of AKT phosphorylation at T308 by Western blotting analysis; format: cell-based; settings: HL-60; outline: as §2
HL-60 [14] = test: Induction of apoptosis in human HL60 cells assessed as change in nuclear morphology at 5 to 20 uM after 6 hrs by Hoechst 33258 staining-based inverted fluorescence analysis; format: functional, cell-based
Outline: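 HL-60 cells exposed for 6 h. Spun at 400 g, washed twice in PBS, stained 30 min at room temperature under subdued light with Hoechst 33258 (10 µg/ml in citrate/phosphate buffer with 0.05% Tween 20). Mounted in PBS:glycerol 1:1 and viewed by UV-excitation fluorescence microscopy for nuclear changes and apoptotic bodies.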

HL-60 [15] = test: Induction of apoptosis in human HL60 cells assessed as late apoptotic cells at 10 uM after 6 hrs by Annexine V/propidium iodide staining-based FACS flow cytometry analysis (reference value: 2%); format: functional
HL-60 [16] = test: Induction of apoptosis in human HL60 cells assessed as decrease in expression of cytochrome c in mitochondrial fraction after 6 hrs by Western blot analysis; format: functional, cell-based
Outline: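 4×10^6 HL-60 cells treated for 6 h. Cytosolic fraction from a 2 min digitonin lysis then 12000g spin; mitochondrial fraction lysed in RIPA. Cytochrome c detected by western blot, with COX IV as the mitochondrial loading control and β-actin as the cytosolic loading control.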

[17] = target: Phosphatidylinositol 4,5-bisphosphate 3-kinase catalytic subunit alpha isoform (Homo sapiens) (UniProt P42336); test: Inhibition of PI3K p110 alpha in human HL60 cells assessed as inhibition of AKT phosphorylation at AKT S473 by Western blotting analysis; format: cell-based; settings: HL-60; outline: as §2
HL-60 [18] = test: Induction of apoptosis in human HL60 cells assessed as mitochondrial membrane potential loss at 20 uM after 6 hrs by RH 123 staining-based flow cytometer analysis (reference value: 6%); format: functional
Outline: (§3)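 1×10^6 HL-60 cells in 12-well plates, exposed to 5, 10 or 20 µM for 6 h. Rhodamine 123 added 30 min before the end. Cells collected at 400 g, washed once in PBS, and fluorescence read in the FL-1 channel of a flow cytometer.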

HL-60 [19] = test: Induction of apoptosis in human HL60 cells assessed as mitochondrial membrane potential loss at 5 uM after 6 hrs by RH 123 staining-based flow cytometer analysis (reference value: 6%); format: functional; outline: as §3
HL-60 [20] = test: Cell cycle arrest in human HL60 cells assessed as accumulation at G0/G1 phase at 10 uM after 6 hrs using by propidium iodide staining by FACS analysis (reference value: 6%); format: functional
[21] = target: Phosphatidylinositol 4,5-bisphosphate 3-kinase catalytic subunit alpha isoform (Homo sapiens) (UniProt P42336); test: Inhibition of PI3K p110 alpha in human HL60 cells assessed as PARP 1 clevage by Western blotting analysis; format: cell-based; settings: HL-60; outline: as §2
HL-60 [22] = test: Induction of apoptosis in human HL60 cells assessed as mitochondrial membrane potential loss at 10 uM after 6 hrs by RH 123 staining-based flow cytometer analysis (reference value: 6%); format: functional; outline: as §3
[23] = target: Phosphatidylinositol 4,5-bisphosphate 3-kinase catalytic subunit alpha isoform (Homo sapiens) (UniProt P42336); test: Inhibition of PI3K p110 alpha in human HL60 cells assessed as caspase 3 clevage by Western blotting analysis; format: cell-based; settings: HL-60; outline: as §2
[24] = target: Phosphatidylinositol 4,5-bisphosphate 3-kinase catalytic subunit alpha isoform (Homo sapiens) (UniProt P42336); test: Inhibition of PI3K p110 alpha in human HL60 cells assessed as effect on total AKT level by Western blotting analysis; format: cell-based; settings: HL-60; outline: as §2
[25] = target: Phosphatidylinositol 4,5-bisphosphate 3-kinase catalytic subunit alpha isoform (Homo sapiens) (UniProt P42336); test: Inhibition of PI3K p110 alpha in human HL60 cells by Western blotting analysis; format: cell-based; settings: HL-60; outline: as §2
[26] = target: Phosphatidylinositol 4,5-bisphosphate 3-kinase catalytic subunit alpha isoform (Homo sapiens) (UniProt P42336); test: Inhibition of PI3K p110 alpha in human HL60 cells assessed as inhibition of mTOR phosphorylation by Western blotting analysis; format: cell-based; settings: HL-60; outline: as §2
HL-60 [27] = test: Induction of apoptosis in human HL60 cells assessed as late apoptotic cells at 20 uM after 6 hrs by Annexine V/propidium iodide staining-based FACS flow cytometry analysis (reference value: 2%); format: functional
HL-60 [28] = test: Induction of apoptosis in human HL60 cells assessed as mitochondrial membrane potential loss after 6 hrs by RH 123 staining-based flow cytometer analysis; format: functional, cell-based; outline: as §3

- IC50 (HL-60 [1]): 40.2 µM
- IC50 (PC-3): 35.8 µM
- IC50 (A-375): 20.8 µM
Compound: O=C1C[C@@H]2O[C@@H](C=C[C@@H]2O)C/C=C\C[C@H](c2ccc(F)cc2)O1

- IC50 (HL-60 [1]): 30.9 µM
- IC50 (PC-3): 21.5 µM
- IC50 (A-375): 50 µM
Compound: O=C1C[C@@H]2O[C@@H](C=C[C@@H]2O)C/C=C\C[C@H](c2ccc3ccccc3c2)O1

- IC50 (HL-60 [1]): 1.1 µM
- inhibition [5]: Active
- inhibition [13]: Active
- inhibition [17]: Active
- inhibition [21]: Dose-dependent effect
- IC50 (PC-3): 7.36 µM
- inhibition [23]: Dose-dependent effect
- IC50 (A-375): 9.64 µM
- inhibition [24]: inactive
- inhibition [25]: Active
- inhibition [26]: Active
Compound: CO[C@H]1C=C[C@H]2C/C=C\C[C@H](c3ccc(-c4ccccc4C(F)(F)F)cc3)OC(=O)C[C@@H]1O2
- Activity (HL-60 [2]): 37%
- Activity (HL-60 [3]): 37%
- Activity (HL-60 [4]): Active
- Activity (HL-60 [6]): 25%
- Activity (HL-60 [7]): 3%
- Activity (HL-60 [8]): 24%
- IC50 [9]: ≥ 100 µM
- Activity (HL-60 [10]): 32%
- inhibition (HL-60 [11]): inactive
- Activity (HL-60 [12]): Dose-dependent effect
- Activity (HL-60 [14]): Dose-dependent effect
- Activity (HL-60 [15]): 4%
- Activity (HL-60 [16]): Active
- Activity (HL-60 [18]): 62%
- Activity (HL-60 [19]): 21%
- Activity (HL-60 [20]): 30%
- Activity (HL-60 [22]): 36%
- Activity (HL-60 [27]): 4%
- Activity (HL-60 [28]): Dose-dependent effect

- IC50 (HL-60 [1]): 69.7 µM
- IC50 (PC-3): 78 µM
- IC50 (A-375): 57 µM
Compound: CCO[C@H]1C=C[C@H]2C/C=C\CC[C@H](C)OC(=O)C[C@@H]1O2

More lines, now with the values behind:

Compound: CCO[C@H]1C=C[C@H]2C/C=C\C[C@H](c3ccc(Cl)cc3)OC(=O)C[C@@H]1O2
- IC50 (HL-60 [1]): 5.7 µM
- IC50 (PC-3): 9.16 µM
- IC50 (A-375): 4.9 µM

Compound: C[C@H]1CCC/C=C/[C@H]2CC[C@H](O)[C@@H](CC(=O)O1)O2
- IC50 (HL-60 [1]): 81.2 µM

Compound: CO[C@H]1C=C[C@H]2C/C=C\C[C@H](c3ccc(Br)cc3)OC(=O)C[C@@H]1O2
- IC50 (HL-60 [1]): 10 µM
- IC50 (PC-3): 15.8 µM
- IC50 (A-375): 5.45 µM

Compound: COc1ccc(CO[C@H]2C=C[C@H]3C/C=C\C[C@H](c4ccc5ccccc5c4)OC(=O)C[C@@H]2O3)cc1
- IC50 (HL-60 [1]): 10.2 µM
- IC50 (PC-3): 45.4 µM
- IC50 (A-375): > 100 µM

Compound: CCO[C@H]1C=C[C@H]2C/C=C\C[C@H](c3ccc(OC)cc3)OC(=O)C[C@@H]1O2
- IC50 (HL-60 [1]): 69.9 µM
- IC50 (PC-3): 56 µM
- IC50 (A-375): 62.7 µM

Compound: C[C@H]1CCC/C=C/[C@H]2CC[C@H](O)[C@H](CC(=O)O1)O2
- IC50 (HL-60 [1]): 32.8 µM

Compound: COc1ccc(CO[C@H]2C=C[C@H]3C/C=C\C[C@H](c4ccc(F)cc4)OC(=O)C[C@@H]2O3)cc1
- IC50 (HL-60 [1]): 8.83 µM
- IC50 (PC-3): 2.23 µM
- IC50 (A-375): 4.76 µM
